Reference: ChEMBL document CHEMBL3045304, “Sesquiterpene lactones with potential use as natural herbicide models. 2. guaianolides” (2000)
The source made the active and inactive calls. No cut-off for these calls is given here.

Tests used:
Allium cepa [1] = assay: Inhibition of germination of Allium cepa cv. Valenciana (onion) at 0.1 mM or 1 mM after 5 days relative to untreated control; assay type: functional
Triticum aestivum [2] = assay: Inhibition of root length of Triticum aestivum cv. Cortex (wheat) at 0.1 mM or 1 mM after 5 days relative to untreated control; assay type: functional
In short: (§1)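 Wheat: 10 seeds per dish on filter paper with 5 mL test solution, 5 days in the dark at 25 °C, 10 replicates per concentration. Stock test solutions were 10^-3 or 10^-4 M in 10 mM MES, with lower levels made by dilution, all at pH 6.0. Parallel controls were run. Output is % difference from control.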

Triticum aestivum [3] = assay: Inhibition of hypocotyl length of Triticum aestivum cv. Cortex (wheat) at 0.1 mM or 1 mM after 5 days relative to untreated control; assay type: functional; in short: as §1
Triticum aestivum [4] = assay: Inhibition of germination of Triticum aestivum cv. Cortex (wheat) at 0.1 mM or 1 mM after 5 days relative to untreated control; assay type: functional; in short: as §1
Solanum lycopersicum [5] = assay: Inhibition of hypocotyl length of Solanum lycopersicum cv. Tres Cantos (tomato) at 0.1 mM or 1 mM after 5 days relative to untreated control; assay type: functional
In short: (§2)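 Lettuce and tomato seeds, 25 per dish on filter paper, received 5 mL test solution. Incubation was 5 days in the dark at 25 °C, with four replicates per concentration. Solutions were made at 10^-3 or 10^-4 M in 10 mM MES, diluted serially, and adjusted to pH 6.0. Parallel controls were run. Results are % difference from control.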

Solanum lycopersicum [6] = assay: Inhibition of root length of Solanum lycopersicum cv. Tres Cantos (tomato) at 0.1 mM or 1 mM after 5 days relative to untreated control; assay type: functional; in short: as §2
Lepidium sativum [7] = assay: Inhibition of hypocotyl length of Lepidium sativum at 0.1 mM or 1 mM after 5 days relative to untreated control; assay type: functional
Allium cepa [8] = assay: Inhibition of root length of Allium cepa cv. Valenciana (onion) at 0.1 mM or 1 mM after 5 days relative to untreated control; assay type: functional
Triticum aestivum [9] = assay: Stimulation of hypocotyl length of Triticum aestivum cv. Cortex (wheat) at 0.1 mM or 1 mM after 5 days relative to untreated control; assay type: functional; in short: as §1
Allium cepa [10] = assay: Stimulation of germination of Allium cepa cv. Valenciana (onion) at 0.1 mM or 1 mM after 5 days relative to untreated control; assay type: functional
Triticum aestivum [11] = assay: Stimulation of root length of Triticum aestivum cv. Cortex (wheat) at 0.1 mM or 1 mM after 5 days relative to untreated control; assay type: functional; in short: as §1
Solanum lycopersicum [12] = assay: Inhibition of germination of Solanum lycopersicum cv. Tres Cantos (tomato) at 0.1 mM or 1 mM after 5 days relative to untreated control; assay type: functional; in short: as §2
Lactuca sativa [13] = assay: Inhibition of hypocotyl length of Lactuca sativa cv. Roman (lettuce) at 0.1 mM or 1 mM after 5 days relative to untreated control; assay type: functional; in short: as §2
Lactuca sativa [14] = assay: Inhibition of root length of Lactuca sativa cv. Roman (lettuce) at 0.1 mM or 1 mM after 5 days relative to untreated control; assay type: functional; in short: as §2
Lactuca sativa [15] = assay: Inhibition of germination of Lactuca sativa cv. Roman (lettuce) at 0.1 mM or 1 mM after 5 days relative to untreated control; assay type: functional; in short: as §2
Triticum aestivum [16] = assay: Stimulation of germination of Triticum aestivum cv. Cortex (wheat) at 0.1 mM or 1 mM after 5 days relative to untreated control; assay type: functional; in short: as §1
Solanum lycopersicum [17] = assay: Stimulation of hypocotyl length of Solanum lycopersicum cv. Tres Cantos (tomato) at 0.1 mM or 1 mM after 5 days relative to untreated control; assay type: functional; in short: as §2
Solanum lycopersicum [18] = assay: Stimulation of root length of Solanum lycopersicum cv. Tres Cantos (tomato) at 0.1 mM or 1 mM after 5 days relative to untreated control; assay type: functional; in short: as §2
Solanum lycopersicum [19] = assay: Stimulation of germination of Solanum lycopersicum cv. Tres Cantos (tomato) at 0.1 mM or 1 mM after 5 days relative to untreated control; assay type: functional; in short: as §2
Lepidium sativum [20] = assay: Stimulation of hypocotyl length of Lepidium sativum at 0.1 mM or 1 mM after 5 days relative to untreated control; assay type: functional
Lepidium sativum [21] = assay: Stimulation of root length of Lepidium sativum at 0.1 mM or 1 mM after 5 days relative to untreated control; assay type: functional
Lactuca sativa [22] = assay: Stimulation of root length of Lactuca sativa cv. Roman (lettuce) at 0.1 mM or 1 mM after 5 days relative to untreated control; assay type: functional; in short: as §2
Lactuca sativa [23] = assay: Stimulation of hypocotyl length of Lactuca sativa cv. Roman (lettuce) at 0.1 mM or 1 mM after 5 days relative to untreated control; assay type: functional; in short: as §2
Lactuca sativa [24] = assay: Stimulation of germination of Lactuca sativa cv. Roman (lettuce) at 0.1 mM or 1 mM after 5 days relative to untreated control; assay type: functional; in short: as §2
Lepidium sativum [25] = assay: Inhibition of root length of Lepidium sativum at 0.1 mM or 1 mM after 4 days relative to untreated control
Lepidium sativum [26] = assay: Inhibition of germination of Lepidium sativum at 0.1 mM or 1 mM after 4 days relative to untreated control
Allium cepa [27] = assay: Stimulation of root length of Allium cepa cv. Valenciana (onion) at 0.1 mM or 1 mM after 7 days relative to untreated control
Allium cepa [28] = assay: Inhibition of hypocotyl length of Allium cepa cv. Valenciana (onion) at 0.1 mM or 1 mM after 7 days relative to untreated control
Allium cepa [29] = assay: Stimulation of hypocotyl length of Allium cepa cv. Valenciana (onion) at 0.1 mM or 1 mM after 7 days relative to untreated control
Allium cepa [30] = assay: Inhibition of hypocotyl length of Allium cepa cv. Valenciana (onion) at 0.1 mM or 1 mM after 5 days relative to untreated control; assay type: functional
Allium cepa [31] = assay: Stimulation of hypocotyl length of Allium cepa cv. Valenciana (onion) at 0.1 mM or 1 mM after 5 days relative to untreated control; assay type: functional
Allium cepa [32] = assay: Stimulation of root length of Allium cepa cv. Valenciana (onion) at 0.1 mM or 1 mM after 5 days relative to untreated control; assay type: functional
Lepidium sativum [33] = assay: Inhibition of germination of Lepidium sativum at 0.1 mM or 1 mM after 5 days relative to untreated control; assay type: functional
Lepidium sativum [34] = assay: Inhibition of germination of Lepidium sativum at 0.1 mM or 1 mM after 4 days relative to untreated control; design: scale not given: the % may be the effect or the level left
Lepidium sativum [35] = assay: Inhibition of hypocotyl length of Lepidium sativum at 0.1 mM or 1 mM after 4 days relative to untreated control
Allium cepa [36] = assay: Stimulation of germination of Allium cepa cv. Valenciana (onion) at 0.1 mM or 1 mM after 7 days relative to untreated control

Structure (SMILES) | inhibition (Allium cepa [1]) | inhibition (INH) (Triticum aestivum [3]) | inhibition (Triticum aestivum [4]) | inhibition (Solanum lycopersicum [5]) | inhibition (Lepidium sativum [7]) | Activity (Triticum aestivum [9]) | Activity (Triticum aestivum [11]) | inhibition (INH) (Lactuca sativa [13]) | inhibition (INH) (Lactuca sativa [14]) | Activity (Triticum aestivum [16]) | Activity (Solanum lycopersicum [17]) | Activity (Solanum lycopersicum [18]) | Activity (Solanum lycopersicum [19]) | Activity (Lepidium sativum [20]) | Activity (Lepidium sativum [21]) | Activity (Lactuca sativa [22]) | Activity (Lactuca sativa [23]) | Activity (Lactuca sativa [24]) | inhibition (INH) (Triticum aestivum [2]) | inhibition (INH) (Solanum lycopersicum [6]) | also measured
C=C1CC[C@H]2[C@H](C)C(=O)O[C@@H]2[C@@]2(O)C(=C)[C@H](O)C[C@@H]12 | inactive | 20% | inactive | inactive | inactive | 20% | inactive | 20% | <20% | inactive | inactive | inactive | inactive | inactive | inactive | <20% | 20% | inactive | – | – | inhibition (Triticum aestivum [2]): inactive; inhibition (Solanum lycopersicum [6]): inactive; inhibition (Allium cepa [8]): inactive; Activity (Allium cepa [10]): inactive; inhibition (Solanum lycopersicum [12]): inactive; inhibition (Lactuca sativa [15]): inactive; inhibition (Lepidium sativum [25]): inactive; Activity (Lepidium sativum [26]): inactive; inhibition (Lepidium sativum [26]): inactive; Activity (Allium cepa [27]): inactive; inhibition (Allium cepa [28]): inactive; Activity (Allium cepa [29]): inactive
COc1nc(C)nc(NC(=O)NS(=O)(=O)c2ccccc2OCCCl)n1 [LOGRAN] | inactive | 20% | – | – | – | 20% | 20% | >40% | >40% | 20% | >40% | >40% | inactive | >40% | >40% | >40% | >40% | >40% | 20% | >40% | inhibition (INH) (Triticum aestivum [4]): 20%; inhibition (INH) (Solanum lycopersicum [5]): >40%; inhibition (INH) (Allium cepa [8]): >40%; inhibition (INH) (Allium cepa [30]): >40%; Activity (Allium cepa [31]): >40%; Activity (Allium cepa [32]): >40%; inhibition (Solanum lycopersicum [12]): inactive; inhibition (INH) (Lepidium sativum [33]): 20%; inhibition (INH) (Lactuca sativa [15]): >40%; inhibition (INH) (Lepidium sativum [25]): >40%; Activity (Lepidium sativum [34]): 20%; inhibition (INH) (Lepidium sativum [35]): >40%; Activity (Allium cepa [36]): inactive
C=C1[C@@H]2[C@H]3OC(=O)C(=C)[C@@H]3CCC(=C)[C@@H]2C[C@H]1O [ISOZALUZANIN C] | inactive | 20% | – | – | – | 20% | >40% | <20% | – | 20% | >40% | >40% | 20% | >40% | >40% | inactive | <20% | <20% | >40% | >40% | inhibition (INH) (Triticum aestivum [4]): 20%; inhibition (INH) (Solanum lycopersicum [5]): >40%; inhibition (INH) (Allium cepa [8]): >40%; inhibition (INH) (Allium cepa [30]): >40%; Activity (Allium cepa [31]): >40%; Activity (Allium cepa [32]): >40%; inhibition (INH) (Solanum lycopersicum [12]): 20%; inhibition (INH) (Lepidium sativum [33]): >40%; inhibition (Lactuca sativa [14]): inactive; inhibition (INH) (Lactuca sativa [15]): <20%; inhibition (INH) (Lepidium sativum [25]): >40%; Activity (Lepidium sativum [34]): >40%; inhibition (INH) (Lepidium sativum [35]): >40%; Activity (Allium cepa [36]): inactive
C=C1CC[C@H]2C(=C)CC[C@@H](C(=C)CO)[C@H](O)[C@@H]12 | inactive | <20% | inactive | inactive | inactive | <20% | 20% | <20% | – | inactive | inactive | <20% | 20% | inactive | inactive | inactive | <20% | inactive | 20% | <20% | inhibition (Allium cepa [8]): inactive; Activity (Allium cepa [10]): inactive; inhibition (INH) (Solanum lycopersicum [12]): 20%; inhibition (Lactuca sativa [14]): inactive; inhibition (Lactuca sativa [15]): inactive; inhibition (Lepidium sativum [25]): inactive; Activity (Lepidium sativum [26]): inactive; inhibition (Lepidium sativum [26]): inactive; Activity (Allium cepa [27]): inactive; inhibition (Allium cepa [28]): inactive; Activity (Allium cepa [29]): inactive
C=C1C(=O)O[C@H]2[C@H]1C[C@@H](O)C(=C)[C@@H]1C[C@@H](O)C(=C)[C@@]12O | inactive | 20% | inactive | inactive | inactive | 20% | 20% | <20% | 20% | inactive | inactive | inactive | <20% | inactive | inactive | 20% | <20% | inactive | 20% | – | inhibition (Solanum lycopersicum [6]): inactive; inhibition (Allium cepa [8]): inactive; Activity (Allium cepa [10]): inactive; inhibition (INH) (Solanum lycopersicum [12]): <20%; inhibition (Lactuca sativa [15]): inactive; inhibition (Lepidium sativum [25]): inactive; Activity (Lepidium sativum [26]): inactive; inhibition (Lepidium sativum [26]): inactive; Activity (Allium cepa [27]): inactive; inhibition (Allium cepa [28]): inactive; Activity (Allium cepa [29]): inactive
C=C1CC[C@H]2C(=C)CC[C@@H]3[C@H](OC(=O)[C@H]3CO)[C@@H]12 | inactive | 20% | – | – | – | 20% | 20% | – | 20% | <=20% | >40% | >40% | inactive | >40% | >40% | 20% | inactive | <20% | 20% | >40% | inhibition (INH) (Triticum aestivum [4]): <=20%; inhibition (INH) (Solanum lycopersicum [5]): >40%; inhibition (INH) (Allium cepa [8]): >40%; inhibition (INH) (Allium cepa [30]): >40%; Activity (Allium cepa [31]): >40%; Activity (Allium cepa [32]): >40%; inhibition (Solanum lycopersicum [12]): inactive; inhibition (INH) (Lepidium sativum [33]): <20%; inhibition (Lactuca sativa [13]): inactive; inhibition (INH) (Lactuca sativa [15]): <20%; inhibition (INH) (Lepidium sativum [25]): >40%; Activity (Lepidium sativum [34]): <20%; inhibition (INH) (Lepidium sativum [35]): >40%; Activity (Allium cepa [36]): inactive
